According to ChEMBL document CHEMBL4038306, “Development of an Aryloxazole Class of Hepatitis C Virus Inhibitors Targeting the Entry Stage of the Viral Replication Cycle” (J Med Chem, 2017):
In brackets after ≈: the same amount, converted by molar mass.

What was measured:
[1] = Permeability of the compound by PAMPA; format: physicochemical; details: for Papp: read-out: permeability
How it was run: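 Passive diffusion measured by stirred double-sink PAMPA; permeability expressed in 10⁻⁶ cm/s.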

[2] = Kinetic solubility of the compound in pH 7.4 phosphate buffer; format: physicochemical; details: read-out: Kinetic_solubility

Compound | Papp [1] [×10⁻⁶ cm/s] | solubility kinetic [2] [µg/mL] | permeability [1] [×10⁻⁶ cm/s]
CCN(CC)CCCCNC(=O)C1CCN(Cc2nc(-c3ccc(OC)c(OC)c3)oc2C)CC1 | 10.4 | > 72 | 
Cc1cc(-c2nc(CN3CCC(C(=O)NCCCN4C[C@H](C)C[C@H](C)C4)CC3)co2)ccc1F | 215 | > 70 | 
Cc1ccccc1-c1nc(CN2CCC(C(=O)NCCCN3CCC(C)CC3)CC2)c(C)o1 | 425 | > 67 | 
Cc1oc(-c2c3ccccc3cc3ccccc23)nc1CN1CCC(C(=O)NCCCN2C[C@H](C)C[C@H](C)C2)CC1 |  | 62.1 (≈ 112 µM) | 
Cc1oc(-c2c(Cl)cccc2Br)nc1CN1CCC(C(=O)NCCCN2C[C@H](C)C[C@H](C)C2)CC1 |  | > 83 | 
Cc1ccccc1-c1nc(CN2CCC(C(=O)NCCCN3CCC(C)(C)CC3)CC2)c(C)o1 | 241 | > 69 | 
COc1ccc(-c2nc(CN3CCC(C(=O)NCCCN4C[C@H](C)C[C@H](C)C4)CC3)c(C)o2)cc1OC | 81.9 | > 76 | 
Cc1cc(C)cc(-c2nc(CN3CCC(C(=O)NCCCN4C[C@H](C)C[C@H](C)C4)CC3)c(C)o2)c1 | 864 | > 71 | 
Cc1ccccc1-c1nc(CN2CCC(C(=O)N3CCN(CCN(C)C)CC3)CC2)c(C)o1 | 14 | > 67 | 
Cc1ccccc1-c1nc(CN2CCC(C(=O)N3CCN(C4CCN(C)CC4)CC3)CC2)c(C)o1 | < 3.2 | > 71 | 
Cc1ccc(-c2nc(CN3CCC(C(=O)NCCCN4C[C@H](C)C[C@H](C)C4)CC3)c(C)o2)cc1 | 274 | > 69 | 
Cc1cc(-c2nc(CN3CCC(C(=O)NCCCN4CCC(C(C)C)CC4)CC3)co2)ccc1F | 276 | > 72 | 
COc1cccc(F)c1-c1nc(CN2CCC(C(=O)NCCCN3C[C@H](C)C[C@H](C)C3)CC2)c(C)o1 |  | > 74 | 
Cc1oc(-c2cccc(Cl)c2)nc1CN1CCC(C(=O)NCCCN2C[C@H](C)C[C@H](C)C2)CC1 | 615 | > 72 | 
CCCN(CCC)CCNC(=O)C1CCN(Cc2nc(-c3ccccc3C)oc2C)CC1 | 913 | > 65 | 
Cc1cccc(Cl)c1-c1nc(CN2CCC(C(=O)NCCCN3CCC(C(C)C)CC3)CC2)c(C)o1 |  | > 76 | 
COc1cccc(Br)c1-c1nc(CN2CCC(C(=O)NCCCN3C[C@H](C)C[C@H](C)C3)CC2)c(C)o1 | 245 | > 83 | 
Cc1ccccc1-c1nc(CN2CCC(C(=O)NCCCN3CCC(C(C)C)CC3)CC2)c(C)o1 | 396 | > 71 | 
Cc1oc(-c2c(Cl)cccc2C(F)(F)F)nc1CN1CCC(C(=O)NCCCN2C[C@H](C)C[C@H](C)C2)CC1 |  | 65.1 (≈ 117 µM) | 

Compound | Papp [1] [×10⁻⁶ cm/s] | solubility kinetic [2] [µg/mL] | permeability [1] [×10⁻⁶ cm/s]
Cc1ccccc1-c1nc(CN2CCC(C(=O)NCCCN3CCCC(CC(C)C)C3)CC2)c(C)o1 (racemic) | 3 | 54.9 (≈ 111 µM) | 
Cc1oc(-c2c(C)c(C)c(C)c(C)c2C)nc1CN1CCC(C(=O)NCCCN2C[C@H](C)C[C@H](C)C2)CC1 | 455 |  | 
CC[C@@H]1C[C@H](CC)CN(CCCNC(=O)C2CCN(Cc3nc(-c4ccccc4C)oc3C)CC2)C1 |  |  | 1267
Cc1cccc(Cl)c1-c1nc(CN2CCC(C(=O)NCCCN3CCC(C)(C)CC3)CC2)c(C)o1 |  | > 74 | 
Cc1cccc(Cl)c1-c1nc(CN2CCC(C(=O)NCCCN3CCCC(C)C3)CC2)c(C)o1 (racemic) | 651 | 52.6 (≈ 108 µM) | 
COc1cccc(OC)c1-c1nc(CN2CCC(C(=O)NCCCN3C[C@H](C)C[C@H](C)C3)CC2)c(C)o1 |  | > 76 | 
Cc1ccccc1-c1nc(CN2CCC(C(=O)NCCCN3CCOCC3)CC2)c(C)o1 | 432 | > 65 | 
Cc1oc(-c2ccc(Cl)cc2)nc1CN1CCC(C(=O)NCCCN2C[C@H](C)C[C@H](C)C2)CC1 | > 635 | > 72 | 
Cc1ccccc1-c1nc(CN2CCC(C(=O)NCCCN3CC(C)(C)CC(C)(C)C3)CC2)c(C)o1 | > 1400 |  | 
Cc1ccccc1-c1nc(CN2CCC(C(=O)NCCCN3CCCCC3)CC2)c(C)o1 | 34.5 | > 65 | 
Cc1ccc(-c2nc(CN3CCC(C(=O)NCCCN4C[C@H](C)C[C@H](C)C4)CC3)c(C)o2)cc1C | 219 | > 71 | 
Cc1ccccc1-c1nc(CN2CCC(C(=O)NCCCN3CCCC(C(C)C)C3)CC2)c(C)o1 (racemic) |  | > 71 | 
Cc1oc(-c2c(Br)cccc2Br)nc1CN1CCC(C(=O)NCCCN2C[C@H](C)C[C@H](C)C2)CC1 | < 1 | 62.4 (≈ 102 µM) | 
Cc1ccccc1-c1nc(CN2CCC(C(=O)NCCCN3CC4CCCC(C4)C3)CC2)c(C)o1 | 331 | > 71 | 
CC[C@@H]1C[C@H](CC)CN(CCCNC(=O)C2CCN(Cc3nc(-c4c(F)cccc4F)oc3C)CC2)C1 | 130 |  | 
Cc1oc(-c2c(F)cccc2F)nc1CN1CCC(C(=O)NCCCN2C[C@H](C)C[C@H](C)C2)CC1 | 82.4 | > 72 | 
Cc1ccccc1-c1nc(CN2CCC(C(=O)NCCCN3[C@H](C)CCC[C@@H]3C)CC2)c(C)o1 | 55.4 | > 69 | 
Cc1oc(-c2c(Cl)cccc2Cl)nc1CN1CCC(C(=O)NCCCN2C[C@H](C)C[C@H](C)C2)CC1 |  | > 77 | 
COc1cccc(Cl)c1-c1nc(CN2CCC(C(=O)NCCCN3C[C@H](C)C[C@H](C)C3)CC2)c(C)o1 | 51 | > 76 | 

The next lines start with the values.

Papp [1] [×10⁻⁶ cm/s] | solubility kinetic [2] [µg/mL] | permeability [1] [×10⁻⁶ cm/s] | Compound
198 | > 73 |  | COc1cccc(C)c1-c1nc(CN2CCC(C(=O)NCCCN3C[C@H](C)C[C@H](C)C3)CC2)c(C)o1
353 | > 71 |  | Cc1ccc(-c2nc(CN3CCC(C(=O)NCCCN4C[C@H](C)C[C@H](C)C4)CC3)c(C)o2)c(C)c1
288 | > 71 |  | Cc1ccccc1-c1nc(CN2CCC(C(=O)NCCCCN3C[C@H](C)C[C@H](C)C3)CC2)c(C)o1
 | 56.1 (≈ 117 µM) |  | Cc1ccc(C)c(-c2nc(CN3CCC(C(=O)NCCCN4C[C@H](C)C[C@H](C)C4)CC3)c(C)o2)c1
 | > 67 |  | Cc1ccccc1-c1nc(CN2CCC(C(=O)NCCCN3CCCC(C)C3)CC2)c(C)o1 (racemic)
352 | > 72 |  | Cc1oc(-c2ccccc2Cl)nc1CN1CCC(C(=O)NCCCN2C[C@H](C)C[C@H](C)C2)CC1
 | > 74 |  | Cc1oc(-c2cccc3ccccc23)nc1CN1CCC(C(=O)NCCCN2C[C@H](C)C[C@H](C)C2)CC1
254 | 55.9 (≈ 116 µM) |  | Cc1cccc(C)c1-c1nc(CN2CCC(C(=O)NCCCN3C[C@H](C)C[C@H](C)C3)CC2)c(C)o1
 | > 71 |  | Cc1ccccc1-c1nc(CN2CCC(C(=O)NCCCN3C[C@H](C)C[C@H](C)C3)CC2)c(C)s1
489 | 53.9 (≈ 115 µM) |  | Cc1ccccc1-c1nc(CN2CCC(C(=O)NCCCN3C[C@H](C)C[C@H](C)C3)CC2)c(C)o1
234 | > 72 |  | Cc1cccc(F)c1-c1nc(CN2CCC(C(=O)NCCCN3C[C@H](C)C[C@H](C)C3)CC2)c(C)o1
547 | > 76 |  | Cc1ccc2ccccc2c1-c1nc(CN2CCC(C(=O)NCCCN3C[C@H](C)C[C@H](C)C3)CC2)c(C)o1
196 | > 74 |  | Cc1cccc(Cl)c1-c1nc(CN2CCC(C(=O)NCCCN3C[C@H](C)C[C@H](C)C3)CC2)c(C)o1
106 | 55.9 (≈ 116 µM) |  | CCc1ccccc1-c1nc(CN2CCC(C(=O)NCCCN3C[C@H](C)C[C@H](C)C3)CC2)c(C)o1
279 | > 69 |  | Cc1cccc(-c2nc(CN3CCC(C(=O)NCCCN4C[C@H](C)C[C@H](C)C4)CC3)c(C)o2)c1
712 | > 67 |  | Cc1ccccc1-c1nc(CN2CCC(C(=O)NCCN3C[C@H](C)C[C@H](C)C3)CC2)c(C)o1
554 | > 69 |  | Cc1ccccc1-c1nc(CN2CCC(C(=O)NCCCN3C[C@H](C)C[C@@H](C)C3)CC2)c(C)o1 (racemic)
